Reference: ChEMBL document CHEMBL5113496, “A systematic exploration of boceprevir-based main protease inhibitors as SARS-CoV-2 antivirals” (Eur J Med Chem, 2022)

What was measured:
SARS-CoV-2 [1] = assay: Antiviral activity against SARS-CoV2 USA-WA1/2020 infected in African green monkey Vero E6 cells assessed as reduction in viral plaques incubated for 3 days by plaque reduction neutralization test; format: functional, organism-based; settings: Severe acute respiratory syndrome coronavirus 2, USA-WA1/2020, Vero C1008, 72 h
SARS-CoV-2 [2] = assay: Antiviral activity against SARS-CoV2 Beta infected in African green monkey Vero E6 cells assessed as reduction in viral plaques incubated for 3 days by plaque reduction neutralization test; format: functional, organism-based; settings: Severe acute respiratory syndrome coronavirus 2, Beta, Vero C1008, 72 h
SARS-CoV-2 [3] = assay: Antiviral activity against SARS-CoV2 Delta infected in African green monkey Vero E6 cells assessed as reduction in viral plaques incubated for 3 days by plaque reduction neutralization test; format: functional, organism-based; settings: Severe acute respiratory syndrome coronavirus 2, Delta, Vero C1008, 72 h
[4] = Cytotoxicity against HEK293T/17 cells assessed as inhibition of cell growth incubated for 48 hrs by MTT assay; format: toxicity, cell-based; settings: human, hek293t/17, 48 h
Summary of the method: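 293T cells seeded and held 24 h at 37 °C, 5% CO2, then exposed in triplicate for 48 h to a range of compound concentrations. Compounds were taken from DMSO stocks and diluted in culture medium. Viability was read by MTT. CC50 was taken from normalised % viability plotted against log10 concentration.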

Compound | EC50 (SARS-CoV-2 [1]) [nM] | EC50 (SARS-CoV-2 [2]) [nM] | EC50 (SARS-CoV-2 [3]) [nM] | CC50 [4] [nM]
C[C@@H](OC(C)(C)C)[C@H](NC(=O)OCc1ccccc1)C(=O)N1C[C@H]2[C@@H]([C@H]1C(=O)N[C@H](C=O)C[C@@H]1CCNC1=O)C2(C)C | 1080 | 2280 | 750 | 163000
CC(C)(C)[C@H](NC(=O)OCc1ccccc1)C(=O)N1C[C@H]2[C@@H]([C@H]1C(=O)N[C@H](C=O)C[C@@H]1CCNC1=O)C2(C)C | 2940 | 860 | 1040 | 144000
CC(C)(C)OC(=O)N[C@H](C(=O)N1C[C@H]2[C@@H]([C@H]1C(=O)N[C@H](C=O)C[C@@H]1CCNC1=O)C2(C)C)C(C)(C)C | 610 | – | 1000 | 34200
